From paper PMC3949138 (Journal of veterinary pharmacology and therapeutics, 2013)
Values joined by “and” are separate entries in the source; they are usually repeats but may differ in a detail not shown here. Identical values can stand only once. Like-named read-outs stand apart in the source and are kept apart here.

Columns and labels:
[1] = ref Kelly et al., 2005, cited from earlier work
dogs = settings: dog, in vivo; cited from earlier work
[2] = tested on: acetylated histone (H3K9,14); assay type: in vivo, cats
[3] = ref Sandhu et al., 2007, cited from earlier work
[4] = Serum pharmacokinetics of SAHA in cats after IV and PO administration; assay type: in vivo
Method in brief: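 Six adult SPF cats (3 female, 3 male, 10–18 months) in a randomized crossover with 1-week washout: 2 mg/kg IV (20 mg/mL in DMSO) or 250 mg/m2 PO in gelatin capsules. Serum without anticoagulant at set times up to 1440 min, stored at −70 °C. d5-SAHA internal standard at 1000 ng/mL final; acetonitrile extraction; C18 UPLC, positive-ion ESI MS/MS; LOQ 2.26 ng/mL; non-compartmental parameters.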

cats = test: Tolerability monitoring in cats; assay type: in vivo
Method in brief: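 Six cats dosed in the crossover (2 mg/kg IV in DMSO; 250 mg/m2 PO capsules) had physical examinations. CBC (14 parameters) and serum biochemistry (16 values) were taken 1 week before, 24 h after and 1 week after each dose. Daily food intake was recorded for 1 week before and after each dosage; days compared by […].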

[5] = cats n=6, 250 mg/m2 PO, mean ± SD
[6] = after IV administration of the SAHA/DMSO mixture

For `O=C(CCCCCCC(=O)Nc1ccccc1)NO` [SAHA, Suberoylanilidehydroxamic acid], the “half-life following IV administration” value ([1]; humans, IV, 2003, Kelly et al.) is listed as 21 to 58 min, the bioavailability ([1]; patients with advanced cancer, estimated) is listed as 43% and the “no observed adverse effects level (NOAEL)” value (dogs) is listed as 60 mg/kg. The “acetylated histone protein in blood leukocytes (acetyl H3/total H3)” value ([2]; 4 cats, 2 mg/kg IV and 250 mg/m2 PO) was “An increase in acetylated histone protein was detected”, the “time for acetylated histone protein to return to baseline” value ([2]; 4 cats, after IV and PO administration) was “approximately 2 hours” and the “histone acetylation in peripheral blood mononuclear cells” value ([2]; single cat #11-245, 60 mg/kg PO, 0, 60, 120, 1440 min) was “demonstrated a pharmacodynamic effect which roughly correlated with pharmacokinetics”. For the same molecule, the oral bioavailability ([3]; dog) was 1.8%, the terminal elimination half-life ([3]; dogs, 2 mg/kg IV) was 12 min and the AUC0-τ ([3]; dogs, 20 mg/kg oral) was 0.42 µM·h. For the same molecule, the Cmax ([3]; read-out: average Cmax, dogs, 20 mg/kg oral) was 260 nM, the Cmax ([4]; both, cat, serum, po, 250 mg/m2) was ~160 nM and the AUC ([4]; both, serum, iv, 2 mg/kg) was 150 ± 40 ng·h/mL. It also gave an AUC(0-inf) ([4]; both, serum, iv, 2 mg/kg) of 150 ± 50 ng·h/mL, a clearance ([4]; both, serum, iv, 2 mg/kg) of 233 mL/min/kg and a half-life ([4]; both, serum, iv, 2 mg/kg) of 9 min. For the same molecule, the half-life ([4]; both, serum, po, 2 mg/kg) was 120 ± 60 min, the AUC ([4]; both, serum, po, 250 mg/m2) was 0.266 µM·h and 70 ng·h/mL and the AUC(0-inf) ([4]; both, serum, po, 250 mg/m2) was 80 ± 20 ng·h/mL. The Cmax ([4]; both, serum, po, 250 mg/m2) was 160 nM, the bioavailability ([4]; both, serum, po, 250 mg/m2) was 8 ± 4% and the Cmax ([4]; cat, serum, po, 60 mg/kg) was 50.1 ng/mL. The “T1/2λz (elimination half-life)” value ([4]; cats n=6, 2 mg/kg IV in DMSO, serum, mean ± SD) was 9 ± 1.8 min, the “Percent Extrapolated (of AUC)” value ([4]; cats n=6, 2 mg/kg IV, mean ± SD) was 0.6 ± 0.2% and the “Cmaxobs (observed maximum serum concentration)” value [4, 5] was 41.7 ng/mL and 40 ± 10 ng/mL. The “Percent Extrapolated (of AUC)” value [4, 5] was 17 ± 7%, the “Tmaxobs (time to observed maximal serum concentration)” value [4, 5] was 36 ± 18 min and the overall tolerability (cats; 2 mg/kg IV and 250 mg/m2 PO, domestic cats) was “well tolerated”. For the same molecule, the “change in daily food intake following drug administration” value (cats; 1 week before and 1 week after each dosage (IV and PO)) was “No significant change”, the “duration of moderate bleeding from venipuncture sites” value (cats; [6]) was “up to 5 minutes” and the “moderate bleeding from venipuncture sites (cats affected)” value (cats; [6]) was 2/6. The “open-mouth breathing (cats affected)” value (cats; immediately following 2 mg/kg IV injection in DMSO) was 2/6.
